Fewer inactive variants are shown than the library holds.
B1: tRNA (parent)
chain: GUUCCGUUGGCGUAAUGGUAACGCGUCUCCCUCCUAAGGAGAAGACUGCGGGUUCGAGUCCCGUACGGAACG

Variants of: B1
Assay: yeast fitness relative to wild type (ratio to wild type); higher = fitter; tRNA-Arg(CCU), competitive growth, 37 C, YPD
Summary of the method: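 Amplicons of the tRNA-Arg(CCU) gene were sequenced, 100-nucleotide paired-end, from the start population and from each end population of a pooled yeast competition. The competition, in six parallel replicates, lasted 24 hours in YPD at 37°C. Fitness relative to wild type was calculated from changes in genotype frequencies. Genotypes had to have ≥ 100 starting reads, and estimates < 0.5 were set to 0.5.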

Compared with GUUCCGUUGGAGUAAUGGUGACGCGUCUCCCUCCUAAGGAGAAGACUGCGGGUUCGAGGCCCGUACGGAACG [C11A A20G U59G], GUUCCCUUGGCGUAAUCGUAACGCGUCUCCGUCCUGAGGAGAAGACUGCGGGUUCGAGCCCCGUACGGAACG [G6C G17C C31G A36G U59C] is higher in yeast fitness: at most 0.5 for the first, 0.599 for the second.

First: GUUCCGUUGGCGUAAUGGUAACGCGUCUCCCUCCUAAGGAGAAGACUGCGGGUACGAGUCCCGUACCAAACG [U54A G67C G68A]
Second: GUUCCGUUGAUGUAAUGGUAACGCGUCUCCCUCCUGAGGAGAAGACUGCGGGUUCGAGUCCCGUACCGAACG [G10A C11U A36G G67C]
The yeast fitness of the first is lower: at most 0.5 for the first, 0.572 for the second.

Going from GUUCCGUUGGCGUAAUGGCAACGCGUCUCCCUCUUAAGGAGAAGACUGAGGGUUCCAGUCCAGUCCGGAACG [U19C C34U C49A G56C C62A A65C] to GUUCCGUUGGCGUAAUGGUAACGCGUCUCCCUCUUAUGGAGAAGACUGCGGGUUCGAGUCCCGUACGGAACG [C34U A37U], the yeast fitness rises from at most 0.5 to 0.535.

First: GUUCCGUUGGCGUAAUGGUAACGCGGCUCCCUCCUAAGGAGAAGACUGCGGGUUCGAGUCCCGUACGGUACG [U26G A69U]
Second: GUUCCGUUGGCGUCAUCGUAGCGCGUCUCCCACUUAAGGAGAAGACUGCGGGUUCGAGUCCCGUACGGAACG [A14C G17C A21G U32A C34U]
The yeast fitness of the first is higher: 0.919 for the first, at most 0.5 for the second.

First: GUUCAGUUGGCGUAAUGGUAUCGCGUCUCCCACCUAAGGAGAAGACUGCAGGUUCGAGUGCCGUACGGAACG [C5A A21U U32A G50A C60G]
Second: GUUCCGUUGGCGUGAUGGUAACGCGUCUCCCUCCUAAGGAGAAGACUGUGGGUUCGAGUCCCGUACGGAACG [A14G C49U]
The yeast fitness of the first is lower: at most 0.5 for the first, 0.908 for the second.

First: GUUCCGCUGGCGUAAGGGUAACGCGUCACCCUCCUAAGGAGAAGACUGCGGGUUCGAGUCCCGUACGGAACG [U7C U16G U28A]
Second: GUUCCGUUGGCGUAAUGGUAACGCGUCUUCCUCCUAAGGAGAAGACUCCGGAUUCGAGUCCCGUACGGAACG [C29U G48C G52A]
The yeast fitness of the first is lower: at most 0.5 for the first, 0.591 for the second.

Compared with GUUCCGUUGGCGUAAUGGUAACGCGUCUCCCUCCUAAGGGGAAGACUGCGGGUUCGAGUCCCGUAAGGAACG [A40G C66A], GUUUCGGUGGCGUAAUGGUAACGCGUCUCCCUCGUAAGGAGAAGACUGCGGGUUCGAGUCCCGUACGGAACG [C4U U7G C34G] is lower in yeast fitness: 0.694 for the first, 0.554 for the second.

Compared with GUCCCGUUGGCGUAAUGAUAACGCGUCUCCCGCCUAAGGAGACGACUGCGAGUUCGAGUCCCGUACGGAACG [U3C G18A U32G A43C G51A], GUUCCGUUGGCGUAAUGGUAAGGCGUCUCCCUCCUAAGGAGACGUCUGCGGAUUCGAGUCCCGUACGGAACG [C22G A43C A45U G52A] is lower in yeast fitness: 0.626 for the first, at most 0.5 for the second.

Compared with GUUCCGUUGACGUAAUGGUAACGCGUCUCCCUCCUAAGGAGAAAACUGCGGGUUCGAGUCCCGUACGGAACG [G10A G44A], GUUCCGUUGGCGUAAUGGUAACGCGUCUCCCUCCUAAGGAGAAUACUGGGGGUUCGAGUCCCGUACGGAACG [G44U C49G] is lower in yeast fitness: 0.786 for the first, 0.654 for the second.

GUUCCGUUGACGUAAUGGAAACGCGUCUCCCUCCUAAGGCGAAGACUGCGGGUUCGAGUCCCGUACGGAACG [G10A U19A A40C] and GUUCCGUUGACGUAAUGGUAACGCGUCCCCCUCCUAAGGAGAAGACUGCGGGUUCGAGUCUCGUAGGGAACG [G10A U28C C61U C66G] cannot be ordered by yeast fitness: at most 0.5 for the first, at most 0.5 for the second.

Compared with GUUCCGUUGGCGUACUGGUAACGCGCCUCCCUCCUAAGGAGAAGACUGCGGGUUCGAGUCCCGUACUGGACG [A15C U26C G67U A69G], GUUACGCUGGCGUAAUGGUAACGCGGCUCCCUCCUAAGGAGAAGACUGCGGGUUCGAGUCCCGUCCGGAACG [C4A U7C U26G A65C] is higher in yeast fitness: at most 0.5 for the first, 0.59 for the second.

First: GUUCCGUUGGGGUAAUGGUAACGCGUCUCCCGCCUAAGGAGAAGACUGCGGGUUCGCGUCCUGUAUGGAACG [C11G U32G A57C C62U C66U]
Second: GUUCCGUUGGCGUAAUGGUACCGCGUCUCCCUCCUAAGGAGAAGACUGCGGGUUCGAGACCCGUACGGAACG [A21C U59A]
The yeast fitness of the first is lower: 0.556 for the first, 0.791 for the second.

Compared with GAUUCGUUGGCGUAAUGGUAACGCGUCACUCUCCUAAGGAGAAGACUGCGGGUUCGAGUGCCGUAGGGAACG [U2A C4U U28A C30U C60G C66G], GUUCCGUUGGCGUAAUGGUAACGCGACUCCCUCCUAAGGAGAAGACUGCGGGUUCGAGUCCUGUACGGAACG [U26A C62U] is higher in yeast fitness: at most 0.5 for the first, 0.934 for the second.

Going from GUUCCGUUGGCGUCAUGGUAACGCGUCUCCCUCCUAAGGAGAAGACUGCGGGUUAGAAUCCCGUACGGAACG [A14C C55A G58A] to GUUCCGUUGGCGUACUGGUAACGCGUCUCCCUCCUAUGGAGAAGACUGCGGGUUCGAGUCCCGUAUGGAACG [A15C A37U C66U], the yeast fitness rises from 0.55 to 0.584.

Compared with GGUCCGUUGGCGUAAUGGUAACGCGUCUCCCUCCUAAGGAGAAGACUGCGGGUUCGAGUCCCCUACGGAACG [U2G G63C], GCUCCGUUGGCGUGAUGAUAACGCGUCUCCCACCUAAGGAGAAAACUGCGGGUUCGAGUCCCGUACGGAACG [U2C A14G G18A U32A G44A] is lower in yeast fitness: 0.694 for the first, 0.527 for the second.

First: GUUCCGUUGGCGUAAUGGUUACGCGUCUCCUUCCUAAGGAGAAGACUGCGCGUUCGAGUCCCGUACGGAACG [A20U C31U G51C]
Second: GUUCCGUUCGCGUAAUGGUAACGCGUCUCCCUCCUUAGGAGAAGACUGCGGGUUCGAGUCCCGUACGGAACG [G9C A36U]
The yeast fitness of the first is lower: 0.562 for the first, 0.618 for the second.

First: GUUCCGUUGGCGUAGUGGUAACGCCUCUCCCUCCUAAGGAGAAGACUGCGGGUUCGAGUCCCGUACAGAGCG [A15G G25C G67A A70G]
Second: GUUCCGUUGGCGUAAUGGUAACGCGUCUCCCUCCUAAGGAGAAGACUGCGGGUUUGAGUUCCGUACGGAACG [C55U C60U]
The yeast fitness of the first is lower: at most 0.5 for the first, 0.584 for the second.

Compared with GUUCCGUUGGCGUAAUGGUAACGCGUCUCCCUCCUUAGGAGAAGACAGCGGGUUCGAGUCCCGUACGGAACG [A36U U47A], GUUCCAUUGGCGUAAUGGUACCGCGUCUCCCUCCUAAGGAGAUGACUGCGGGUUCGAGUCCCGUACGGAACG [G6A A21C A43U] is lower in yeast fitness: 0.697 for the first, 0.528 for the second.

GUUCCGUUGGCGUAAUGGUAACGCGUCUCCCUCCUUAGGAGAAGACUGCGGGUUCGAGUCCCGUAAGGAACG [A36U C66A] and GUUCCGUUGGCAUAAUGAUAACGCGUCUCCUUCCUAAGGAGAAGACUGCGGGUUCGAGUCCCGUACGGAGCG [G12A G18A C31U A70G] cannot be ordered by yeast fitness: at most 0.5 for the first, at most 0.5 for the second.
